Measurements taken from ChEMBL document CHEMBL3259602, “Thiaflavan scavenges radicals and inhibits DNA oxidation: a story from the ferrocene modification” (Eur J Med Chem, 2014).
Calls of active or inactive are those of the source. The calls are words filed in the database; no cut-off is given here.

Legend:
[1] = Antioxidant activity assessed as ABTS radical scavenging activity after 16 hrs by spectrophotometric analysis; format: functional
In short: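 Radical cation pre-formed over 16 h, then diluted in ethanol to about 0.70 absorbance at 734 nm. Compound in DMSO (0.1 mL) was added to 1.9 mL of radical solution at 7.5 μM final. Absorbance decay was recorded at 25 °C. The rate constant k was derived from the initial rate (t = 0).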

[2] = Antioxidant activity assessed as inhibition of AAPH-induced oxidation of DNA at 200 uM by spectrophotometric analysis; format: functional
[3] = Antioxidant activity assessed as inhibition of AAPH-induced oxidation of DNA measured as TBARS formation by spectrophotometric analysis; format: functional
In short: (§1)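 DNA sodium salt (2.0 mg/mL) with 40 mM AAPH in phosphate buffer (8.1 mM Na2HPO4, 1.9 mM NaH2PO4, 10.0 mM EDTA), with various compound concentrations in DMSO; DMSO-only blank. Samples were heated at 37 °C. TBARS was read at 535 nm. The inhibition period was taken at the crossing of tangents, then plotted against concentration.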

[4] = tested on: Radical scavenging activity; assay: Antioxidant activity assessed as DPPH radical scavenging activity by spectrophotometric analysis; format: functional
In short: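 DPPH in ethanol (about 1.00 absorbance at 517 nm). Compound in DMSO (0.1 mL) was added to 1.9 mL of radical solution at 37.5 or 75.0 μM final, depending on compound. Absorbance decay was followed at 25 °C. The rate constant k was calculated from the initial reaction rate at t = 0.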

[5] = Antioxidant activity assessed as galvinoxyl radical scavenging activity by spectrophotometric analysis; format: functional
In short: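 Galvinoxyl in ethanol, absorbance about 1.00 at 428 nm. Compound in DMSO (0.1 mL) was added to 1.9 mL of radical solution at 7.5 or 75.0 μM final, depending on compound. Absorbance decay was recorded at 25 °C. The rate constant k was derived from the initial rate at t = 0.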

[6] = Antioxidant activity assessed as inhibition of AAPH-induced oxidation of DNA at 100 uM by spectrophotometric analysis; format: functional
In short: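 Oxidation of 2.0 mg/mL DNA by 40 mM AAPH in phosphate/EDTA buffer at 37 °C, with compound at 100 μM (DMSO vehicle; DMSO-only control). TBARS was monitored at 535 nm (ε 1.56 × 10^5 M⁻¹ cm⁻¹), and its formation rate d[TBARS]/dt was expressed in nM min⁻¹.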

[7] = Antioxidant activity assessed as inhibition of AAPH-induced oxidation of DNA at 100 uM by spectrophotometric analysis
[8] = Antioxidant activity assessed as inhibition of AAPH-induced oxidation of DNA by spectrophotometric analysis; format: functional; in short: as §1

| Structure (SMILES) | K [1] | Activity [2] | Activity [3] | K [4] | K [5] | Activity [6] | Activity [7] | Activity [8] |
| --- | --- | --- | --- | --- | --- | --- | --- | --- |
| COc1ccc2c(c1)SCC(c1ccc(O)cc1)O2 (stereo unspecified) | 0.202 ×10³ /M/s | Active | 4.2 nM/min | – | – | – | – | – |
| Cc1c(C)c2c(c(C)c1O)CCC(C)(C(=O)O)O2 (stereo unspecified) | 29.2 ×10³ /M/s | – | – | 0.353 ×10³ /M/s | 1.7 ×10³ /M/s | – | – | – |
| Oc1ccc(C2CSc3ccc(O)cc3O2)cc1 (stereo unspecified) | 10.8 ×10³ /M/s | – | 4.1 nM/min | 0.069 ×10³ /M/s | 0.034 ×10³ /M/s | Active | Active | – |
| Oc1ccc2c(c1)OC(c1ccc(O)c(O)c1)CS2 (stereo unspecified) | 16.7 ×10³ /M/s | – | – | 1.61 ×10³ /M/s | 0.57 ×10³ /M/s | – | – | Active |
| COc1ccc2c(c1)OC(c1ccc(O)cc1)CS2 (stereo unspecified) | 0.168 ×10³ /M/s | – | – | – | – | – | – | Active |
| COc1ccc2c(c1)SC=C(c1ccc(O)cc1)O2 | 8.14 ×10³ /M/s | Active | 5.8 nM/min | 0.031 ×10³ /M/s | – | – | – | – |
| COc1ccc2c(c1)SCC(c1ccc(O)c(O)c1)O2 (stereo unspecified) | 390 ×10³ /M/s | – | – | 2.2 ×10³ /M/s | 2.54 ×10³ /M/s | – | – | Active |
| Oc1ccc2c(c1)SCC(c1ccc(O)c(O)c1)O2 (stereo unspecified) | 11.7 ×10³ /M/s | – | – | 1.18 ×10³ /M/s | 0.52 ×10³ /M/s | – | – | Active |
| Oc1ccc2c(c1)SC=C(c1ccccc1)O2 | 4.89 ×10³ /M/s | Active | 5.2 nM/min | 0.0071 ×10³ /M/s | – | – | – | – |
| Oc1ccc(C2CSc3cc(O)ccc3O2)cc1 (stereo unspecified) | 8.92 ×10³ /M/s | – | – | 0.043 ×10³ /M/s | 0.025 ×10³ /M/s | – | – | Active |
| Oc1ccccc1O | 2.58 ×10³ /M/s | – | – | 1.3 ×10³ /M/s | 1.78 ×10³ /M/s | – | – | – |
